Paper PMC2900601 (Cell, 2009)
Where two headings read alike, the source gives them in different places. Where no end group is shown, it is not given here. [ ]: non-standard residue; d: D form. pT = C[C@@H](OP(=O)(O)O)[C@H](N)C(=O)O; pS = N[C@@H](COP(=O)(O)O)C(=O)O

What was measured:
[1] = target: human Nbs1 N-terminal FHA/BRCT-repeat fragment (1-382) (human) (UniProt O60934); experiment: ITC
[2] = target: Schizosaccharomyces pombe Nbs1 N-terminal FHA/BRCT-repeat fragment (1-324) (Schizosaccharomyces pombe) (UniProt O43070); experiment: ITC
[3] = target: T1, spNbs1 FHA/BRCT2 region (1-324) (Schizosaccharomyces pombe, UniProt O43070); experiment: ITC of phosphopeptides with wild-type spNbs1 N-terminal fragment; format: binding
T1 sequence (O43070 1-324): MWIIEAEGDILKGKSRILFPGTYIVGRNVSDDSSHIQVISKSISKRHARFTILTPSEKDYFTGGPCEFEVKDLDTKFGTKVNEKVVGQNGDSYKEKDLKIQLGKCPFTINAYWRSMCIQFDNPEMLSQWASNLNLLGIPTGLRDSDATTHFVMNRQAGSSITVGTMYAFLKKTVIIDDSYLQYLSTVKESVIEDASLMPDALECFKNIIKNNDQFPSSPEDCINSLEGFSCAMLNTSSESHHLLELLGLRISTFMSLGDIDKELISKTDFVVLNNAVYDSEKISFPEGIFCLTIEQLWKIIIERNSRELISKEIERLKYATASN
Summary of the method: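 Purified recombinant […] N-terminal fragment of S. pombe Nbs1 titrated by ITC with the same Mdc1 phosphothreonine peptide used for the human protein. An unphosphorylated peptide of identical sequence was also tested. Affinity was derived from the titration.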

[4] = target: T2, human Nbs1 (hNbs1) FHA/BRCT fragment (1-382) (Homo sapiens, UniProt O60934); experiment: ITC of phosphopeptides with wild-type hNbs1 N-terminal fragment; format: binding
T2 sequence (O60934 1-382): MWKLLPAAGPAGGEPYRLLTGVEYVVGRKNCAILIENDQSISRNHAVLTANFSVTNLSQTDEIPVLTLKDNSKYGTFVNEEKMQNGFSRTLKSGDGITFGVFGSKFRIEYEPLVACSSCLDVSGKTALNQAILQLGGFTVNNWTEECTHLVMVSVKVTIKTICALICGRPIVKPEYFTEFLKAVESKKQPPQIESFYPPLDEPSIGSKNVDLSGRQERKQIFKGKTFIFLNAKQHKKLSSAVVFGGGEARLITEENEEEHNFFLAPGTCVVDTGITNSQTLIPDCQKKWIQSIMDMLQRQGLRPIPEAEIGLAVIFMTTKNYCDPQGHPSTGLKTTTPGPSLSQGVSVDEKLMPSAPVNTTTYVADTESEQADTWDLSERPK

spNbs1 (1-324) R27A = target: T3, spNbs1 (1-324) R27A (Schizosaccharomyces pombe, UniProt O43070 1-324, R27A); experiment: ITC
T3 sequence: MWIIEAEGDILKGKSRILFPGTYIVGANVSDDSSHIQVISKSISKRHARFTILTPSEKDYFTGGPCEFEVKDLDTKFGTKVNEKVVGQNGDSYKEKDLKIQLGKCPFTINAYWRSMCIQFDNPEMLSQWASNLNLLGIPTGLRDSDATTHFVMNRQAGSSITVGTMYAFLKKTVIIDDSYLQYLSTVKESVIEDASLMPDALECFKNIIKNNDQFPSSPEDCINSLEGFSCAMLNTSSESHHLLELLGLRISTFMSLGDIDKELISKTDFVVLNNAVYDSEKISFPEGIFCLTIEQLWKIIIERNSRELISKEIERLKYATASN

hNbs1 (1-382) R28A = target: T4, hNbs1 (1-382) R28A (human, UniProt O60934 1-382, R28A); experiment: ITC
T4 sequence: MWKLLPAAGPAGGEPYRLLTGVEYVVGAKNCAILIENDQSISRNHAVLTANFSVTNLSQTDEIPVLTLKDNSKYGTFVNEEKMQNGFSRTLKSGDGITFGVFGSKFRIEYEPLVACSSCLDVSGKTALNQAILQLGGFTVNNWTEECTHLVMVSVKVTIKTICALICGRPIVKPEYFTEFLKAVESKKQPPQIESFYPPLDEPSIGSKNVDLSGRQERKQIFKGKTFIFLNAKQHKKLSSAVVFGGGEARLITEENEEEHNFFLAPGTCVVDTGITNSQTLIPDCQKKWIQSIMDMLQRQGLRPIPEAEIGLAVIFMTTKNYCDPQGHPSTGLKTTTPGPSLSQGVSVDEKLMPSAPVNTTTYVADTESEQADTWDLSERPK

hNbs1 (1-382) S42A = target: T5, hNbs1 (1-382) S42A (human, UniProt O60934 1-382, S42A); experiment: ITC
T5 sequence: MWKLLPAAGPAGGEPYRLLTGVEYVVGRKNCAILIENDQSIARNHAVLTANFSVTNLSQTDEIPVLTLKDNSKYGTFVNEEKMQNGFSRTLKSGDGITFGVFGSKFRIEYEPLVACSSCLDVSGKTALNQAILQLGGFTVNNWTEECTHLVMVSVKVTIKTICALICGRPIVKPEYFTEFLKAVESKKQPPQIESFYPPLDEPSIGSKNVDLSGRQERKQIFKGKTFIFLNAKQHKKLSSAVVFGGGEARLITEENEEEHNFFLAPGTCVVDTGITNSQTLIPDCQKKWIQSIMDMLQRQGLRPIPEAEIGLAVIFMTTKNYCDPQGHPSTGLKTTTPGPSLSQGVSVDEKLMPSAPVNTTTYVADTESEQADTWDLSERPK

[5] = target: T6, human Nbs1 N-terminal FHA/BRCT-repeat fragment (1-382) (human, UniProt O60934 1-382); experiment: ITC
T6 sequence: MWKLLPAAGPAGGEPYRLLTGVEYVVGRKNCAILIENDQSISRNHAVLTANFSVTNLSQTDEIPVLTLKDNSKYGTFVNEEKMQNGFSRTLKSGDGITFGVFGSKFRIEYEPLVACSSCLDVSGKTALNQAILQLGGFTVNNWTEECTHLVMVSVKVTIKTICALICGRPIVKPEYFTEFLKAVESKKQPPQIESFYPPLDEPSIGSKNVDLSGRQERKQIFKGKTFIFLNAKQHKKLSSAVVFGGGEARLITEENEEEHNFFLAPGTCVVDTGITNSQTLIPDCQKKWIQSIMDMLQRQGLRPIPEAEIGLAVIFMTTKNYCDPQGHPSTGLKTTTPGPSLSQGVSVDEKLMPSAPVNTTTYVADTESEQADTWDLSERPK

hNbs1 (1-382) K160M = target: T7, hNbs1 (1-382) K160M (human, UniProt O60934 1-382, K160M); experiment: ITC
T7 sequence: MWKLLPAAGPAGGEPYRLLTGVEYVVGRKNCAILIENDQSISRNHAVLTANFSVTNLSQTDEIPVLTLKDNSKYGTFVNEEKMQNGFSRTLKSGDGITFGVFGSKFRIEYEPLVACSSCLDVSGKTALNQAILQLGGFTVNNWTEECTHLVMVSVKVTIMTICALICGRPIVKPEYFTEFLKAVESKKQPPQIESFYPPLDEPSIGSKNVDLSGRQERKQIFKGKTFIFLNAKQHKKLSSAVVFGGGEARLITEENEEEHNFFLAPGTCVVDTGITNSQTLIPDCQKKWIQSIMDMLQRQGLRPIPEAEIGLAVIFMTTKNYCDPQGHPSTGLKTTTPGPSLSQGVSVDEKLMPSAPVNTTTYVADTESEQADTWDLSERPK

Question: Mdc1 SDpTD mono-phosphorylated peptide was tested. Which fold reduced affinity against the di-phosphorylated Mdc1 peptide [1] did it give?
Answer: Its fold reduced affinity against the di-phosphorylated Mdc1 peptide is 17 fold.

Question: For “Ctp1 Site 2 di-phosphorylated peptide (pSer-87 and pThr-89)”, which Kd [2] is on record?
Answer: The Kd was 50 nM.

Question: How did the Kd [2] turn out when “Ctp1 peptide containing singly phosphorylated Thr-78” was run?
Answer: The Kd was 200 nM.

Question: For “Ctp1 Site 1 peptide phosphorylated only on pThr-79”, which fold weaker binding than the di-phosphorylated Site 1 peptide [2] is on record?
Answer: The fold weaker binding than the di-phosphorylated Site 1 peptide was 8 fold.

Question: Which fold weaker binding than the di-phosphorylated Site 2 peptide [2] does the source give for “Ctp1 Site 2 peptide phosphorylated only on pThr-89” here?
Answer: Its fold weaker binding than the di-phosphorylated Site 2 peptide is 10 fold.

Question: What does the source list for “Mdc1 pSDpTD motif di-phosphorylated peptide (Mdc1 residues 325-336) (from UniProt Q14676 325-336)”?
Answer: Kd [2]: 500 nM; Kd [1]: 1000 nM; stoichiometry N [1]: > 1

Question: With “pSDTD: Mdc1 peptide of the same sequence in which the threonine was not phosphorylated (GFID[pS]DTDAEEE)” as the molecule, how does the “binding to spNbs1 (in words)” value [3] read?
Answer: Its value is “neither spNbs1 nor hNbs1 bound”.

Question: What about the “binding to hNbs1 (in words)” value [4] of the same molecule?
Answer: Its value is “neither spNbs1 nor hNbs1 bound”.

Question: And the “binding to hNbs1 (in words)” value ([4]; listed as mono-phosphorylated pSDTD)?
Answer: Its value is “lack of hNbs1 interactions”.

Question: For “Ctp1 Site 1 di-phosphorylated peptide (pSer-77/pThr-79)”, which fold weaker binding than the di-phosphorylated Site 2 peptide [2] is on record?
Answer: The fold weaker binding than the di-phosphorylated Site 2 peptide was 30 fold.

Question: How did the “fold reduction of apparent binding affinity against wild-type spNbs1” value (spNbs1 (1-324) R27A) turn out when GFID[pS]D[pT]DAEEE [Mdc1 pSDpTD motif di-phosphorylated peptide (Mdc1 residues 325-336)] was run?
Answer: The value was about 100 fold.

Question: Which “fold reduction of stoichiometry against wild-type hNbs1” value (from here on “fold reduction of stoichiometry”) (hNbs1 (1-382) R28A) does the source give for FID[pS]D[pT]DVEEE [di-phosphorylated peptide with a core consensus of all six Mdc1 motifs (FIDpSDpTDVEEE)] here?
Answer: The value was about 2 fold.

Question: And the “fold reduction of stoichiometry” value (hNbs1 (1-382) S42A)?
Answer: Its value is about 2 fold.

Question: And the “stoichiometry N” value [5]?
Answer: Its value is over 1.

Question: What about the “fold reduction of stoichiometry” value (hNbs1 (1-382) K160M) of the same molecule?
Answer: The value was about 2 fold.
